Test results reported in PMC8204328 (ACS Pharmacology & Translational Science, 2021).

How the values were obtained:
lean wild-type mice = assay: Upper GI motility; type: in vivo, mouse
Summary of the method: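 Upper gastrointestinal motility by charcoal transit in lean wild-type mice. The CB1R agonist ACEA is given intraperitoneally at 10 mg/kg, with or without test compound. Test compound is also given without agonist to assess motility alone.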

[1] = tested on: C2C12 mouse muscle myotubes; assay: Insulin-induced Akt-2 phosphorylation in C2C12 myotubes; type: cell-based; details: 100 nM insulin; CP-55940 5 μM
Summary of the method: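 Cultured C2C12 mouse muscle myotubes, mock- or βArr2-siRNA-transfected, exposed to 100 nM insulin with or without the CB1R agonist CP-55940 (5 μM) and test compound (100 nM). Akt phosphorylation by Western blot, β-actin loading control, densitometry quantification; each treatment in duplicate cell aliquots.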

[2] = tested on: M384S, I105A and M109A mutant hCB1R; assay: CP55,940-induced βArr2 recruitment in HEK cells expressing mutant hCB1R; type: cell-based, human; details: mutations M384S
[3] = acute oral 3 mg/kg, male wild-type mice; cited from earlier work
hCB1R = hCB1R (Homo sapiens, UniProt P21554); type: cell-based
mice [4] = assay: Hyperambulatory activity in drug-naïve mice; type: in vivo, mouse; details: single oral 3 mg/kg, βArr2-KO mice and wild-type littermates
mice [5] = assay: Elevated plus maze test; type: in vivo, mouse
Summary of the method: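 The elevated plus maze scores anxiety-like behavior in male wild-type mice after acute oral dosing or 28 days of daily oral dosing with test compound or reference antagonist. Mean ± SEM of 4–6 independent experiments.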

Chain of hCB1R (P21554 whole entry): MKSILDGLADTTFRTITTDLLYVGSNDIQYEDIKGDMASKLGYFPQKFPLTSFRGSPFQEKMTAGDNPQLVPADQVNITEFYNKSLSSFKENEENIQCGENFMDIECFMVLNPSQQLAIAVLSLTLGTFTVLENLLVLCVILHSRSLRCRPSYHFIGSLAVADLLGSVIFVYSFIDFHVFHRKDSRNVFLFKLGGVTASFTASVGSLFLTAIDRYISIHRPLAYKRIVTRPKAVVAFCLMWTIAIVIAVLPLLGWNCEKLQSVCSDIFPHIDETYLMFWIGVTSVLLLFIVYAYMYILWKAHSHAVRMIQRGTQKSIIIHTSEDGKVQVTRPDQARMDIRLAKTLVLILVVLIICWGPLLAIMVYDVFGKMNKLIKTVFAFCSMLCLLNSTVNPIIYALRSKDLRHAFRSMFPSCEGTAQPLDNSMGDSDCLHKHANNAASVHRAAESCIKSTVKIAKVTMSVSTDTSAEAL

## CCCCC/C=C\C/C=C\C/C=C\C/C=C\CCCC(=O)NCCCl [ACEA, arachidonoyl chloroethylamine]
Lean wild-type mice; 10 mg/kg intraperitoneal, lean wild-type mice
  inhibition of upper GI motility: 60%
Lean wild-type mice; ACEA alone
  inhibition of upper GI motility, wild-type versus βArr2-KO mice: to the same extent

## CCCCCCC(C)(C)c1ccc([C@@H]2C[C@H](O)CC[C@H]2CCCO)c(O)c1 [CP-55940]
[1]
  effect on insulin-induced Akt-2 phosphorylation: significantly inhibited
[2]
  CP-55940-induced βArr2 recruitment at mutant hCB1R: suppression

## CN=C(NS(=O)(=O)c1ccc(Cl)cc1)N1C[C@H](c2ccccc2)C(c2ccc(Cl)cc2)=N1 [ibipinabant]
[3]
  brain/plasma ratio: 22%
hCB1R
  bias (G/βArr): ≈ 2

## Cc1c(C(=O)NN2CCCCC2)nn(-c2ccc(Cl)cc2Cl)c1-c1ccc(Cl)cc1 [rimonabant]
Mice [4]
  hyperambulatory activity: similar, long-lasting hyperambulatory activity
Lean wild-type mice; MRI-1891 3 and 10 mg/kg
  upper GI motility in the absence of CB1R agonist (in vivo inverse agonism): similar
Mice [5]; acute oral, MRI-1891 up to 30 mg/kg, rimonabant 3 mg/kg
  anxiogenic behavior, elevated plus maze: highly anxiogenic
Mice [5]; chronic 28 days, MRI-1891 1 and 10 mg/kg/day, rimonabant 3 mg/kg/day
  anxiogenic behavior, elevated plus maze: induced strong anxiety
Mice [5]; single oral 3 mg/kg, βArr2-KO mice and wild-type littermates
  anxiogenic response, elevated plus maze: identical, strong anxiogenic responses in both strains
